# Measured values as given in ChEMBL document CHEMBL2440018 (J Med Chem, 2013).
# Activity calls are given as the source filed them. The calls are words filed in the database; no cut-off is given here.
# Legend:
# Liver [1] = assay: Half life in rat liver S9 fraction at 10 uM by reversed-phase UPLC/ESI-MRM analysis; assay type: ADME, subcellular; settings: s9, 10 µM
# In short: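 Male rat liver S9 (1.0 mg) with 0.5 mM NADPH and 10 µM compound (both final) in 50 mM potassium phosphate, pH 7.4, at 37 °C, sampled over time. Aliquots were stopped with acetonitrile containing internal standard, and the supernatant was run by UPLC/ESI-MRM. Half-lives used first-order kinetics on peak-area ratios to internal standard.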
# [2] = target: MMP-2/MMP-9 (Homo sapiens) (UniProt P08253+P14780); assay: Selectivity ratio of Ki for human recombinant MMP-9 catalytic domain to Ki for human recombinant MMP-2
# [3] = target: Matrix metalloproteinase-14 (Homo sapiens, UniProt P50281); assay: Inhibition of human recombinant MMP-14 catalytic domain using MOCAcPLGLA2pr(Dnp)AR-NH2 as substrate by fluorescence spectrophotometric analysis
# Liver [4] = assay: Metabolic stability in rat liver S9 fraction assessed as formation of {4-[4-(1-Oxo-1lambda4-thiiran-2-ylmethanesulfonyl)-phenoxy]-phenyl}-carbamic acid methyl ester at 50 uM after 30 mins by reversed-phase LC/MS analysis; assay type: ADME, subcellular; settings: s9, 0.5 h
# In short: (§1)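 50 µM compound was incubated with rat liver S9 (1.0 mg) and 0.5 mM NADPH in 50 mM potassium phosphate, pH 7.4, at 37 °C for 30 min. The reaction was stopped with one volume of acetonitrile and centrifuged. Metabolites in the supernatant were identified by reversed-phase LC/ESI-QTOF mass spectrometry.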
# Liver [5] = assay: Metabolic stability in rat liver S9 fraction assessed as formation of 4-(4-(thiiran-2-ylmethylsulfonyl)phenoxy)aniline at 50 uM after 30 mins by reversed-phase LC/MS analysis; assay type: ADME, subcellular; settings: s9, 0.5 h; in short: as §1
# [6] = target: Stromelysin-1 (Homo sapiens) (UniProt P08254); assay: Inhibition of human recombinant MMP-3 catalytic domain at 50 uM by fluorescence spectrophotometric analysis relative to control
# Liver [7] = assay: Metabolic stability in rat liver S9 fraction assessed as formation of 4-(4-(methoxycarbonylamino)phenoxy)benzenesulfinic acid at 50 uM after 30 mins by reversed-phase LC/MS analysis; assay type: ADME, subcellular; settings: s9, 0.5 h; in short: as §1
# [8] = target: T1, Interstitial collagenase (Homo sapiens) (UniProt P03956); assay: Inhibition of human recombinant MMP-1 catalytic domain at 50 uM by fluorescence spectrophotometric analysis relative to control
# T1 sequence (whole entry): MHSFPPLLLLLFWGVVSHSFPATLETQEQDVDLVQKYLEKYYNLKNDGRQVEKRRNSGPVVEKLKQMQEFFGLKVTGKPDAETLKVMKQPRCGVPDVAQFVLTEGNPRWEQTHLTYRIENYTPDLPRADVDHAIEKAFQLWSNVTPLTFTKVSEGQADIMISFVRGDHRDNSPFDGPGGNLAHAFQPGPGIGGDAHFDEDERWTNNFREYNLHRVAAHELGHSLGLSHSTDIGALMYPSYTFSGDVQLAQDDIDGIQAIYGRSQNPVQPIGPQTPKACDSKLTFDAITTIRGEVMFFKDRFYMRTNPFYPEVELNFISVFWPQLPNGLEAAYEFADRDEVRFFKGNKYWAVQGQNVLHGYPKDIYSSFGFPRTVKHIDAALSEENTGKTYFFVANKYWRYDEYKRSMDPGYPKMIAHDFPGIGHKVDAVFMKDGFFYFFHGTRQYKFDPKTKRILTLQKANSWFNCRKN
# [9] = target: 72 kDa type IV collagenase (Homo sapiens, UniProt P08253); assay: Inhibition of human recombinant MMP-2 using MOCAcPLGLA2pr(Dnp)AR-NH2 as substrate by fluorescence spectrophotometric analysis
# Sequence of 72 kDa type IV collagenase (P08253 whole entry): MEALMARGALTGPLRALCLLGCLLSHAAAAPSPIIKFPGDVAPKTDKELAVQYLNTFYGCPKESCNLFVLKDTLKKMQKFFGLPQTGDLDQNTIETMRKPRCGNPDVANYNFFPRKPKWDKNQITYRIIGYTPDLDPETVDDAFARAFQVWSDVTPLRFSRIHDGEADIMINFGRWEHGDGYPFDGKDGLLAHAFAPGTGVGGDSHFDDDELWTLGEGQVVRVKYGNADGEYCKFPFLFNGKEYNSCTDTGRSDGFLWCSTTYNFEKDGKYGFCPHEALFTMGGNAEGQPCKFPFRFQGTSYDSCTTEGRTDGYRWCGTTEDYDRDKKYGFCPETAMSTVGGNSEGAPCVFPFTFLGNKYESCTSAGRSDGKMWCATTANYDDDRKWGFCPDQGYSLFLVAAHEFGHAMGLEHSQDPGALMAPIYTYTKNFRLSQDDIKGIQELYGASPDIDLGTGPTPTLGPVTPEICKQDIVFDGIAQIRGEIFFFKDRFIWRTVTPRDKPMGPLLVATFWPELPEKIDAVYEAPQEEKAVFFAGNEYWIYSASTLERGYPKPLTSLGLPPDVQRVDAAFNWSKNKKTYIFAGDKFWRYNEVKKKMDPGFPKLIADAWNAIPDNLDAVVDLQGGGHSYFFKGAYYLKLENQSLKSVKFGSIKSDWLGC
# [10] = target: T2, Matrilysin (Homo sapiens) (UniProt P09237); assay: Inhibition of human recombinant MMP-7 at 50 uM by fluorescence spectrophotometric analysis relative to control
# T2 sequence (whole entry): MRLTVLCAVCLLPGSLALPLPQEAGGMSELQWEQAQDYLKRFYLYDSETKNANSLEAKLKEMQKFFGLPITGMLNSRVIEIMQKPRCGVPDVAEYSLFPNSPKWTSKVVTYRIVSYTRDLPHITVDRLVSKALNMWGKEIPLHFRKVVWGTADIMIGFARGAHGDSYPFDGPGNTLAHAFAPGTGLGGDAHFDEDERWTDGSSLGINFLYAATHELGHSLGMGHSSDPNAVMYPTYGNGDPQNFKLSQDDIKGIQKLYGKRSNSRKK
# Plasma [11] = assay: AUC (0 to last) in C57Bl/6J mouse plasma assessed as 4-(4-(thiiran-2-ylmethylsulfonyl)phenoxy)phenol at 25 mg/kg, sc; assay type: ADME, organism-based; parameters: time 0 - last, dose 25 mg/kg, route subcutaneous; settings: in vivo
# In short: (§2)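 Mice were dosed sc once at 25 mg/kg; plasma and perfused brain (n = 3 per time point) were quantified by UPLC/ESI-MRM. AUC0-last came from the mean concentration-time curve by the trapezoidal rule, and AUC0-∞ = AUC0-last + Clast/k. α and β half-lives came from linear regression on the linear portion of the concentration-time data, with t1/2 = ln2/k.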
# Liver [12] = assay: Metabolic stability in rat liver S9 fraction assessed as formation of Ethyl-carbamic acid 4-[4-(1-oxo-1lambda4-thiiran-2-ylmethanesulfonyl)-phenoxy]-phenyl ester at 50 uM after 30 mins by reversed-phase LC/MS analysis; assay type: ADME, subcellular; settings: s9, 0.5 h; in short: as §1
# Plasma [13] = assay: AUC (0 to infinity) in C57Bl/6J mouse plasma assessed as 4-(4-(thiiran-2-ylmethylsulfonyl)phenoxy)phenol at 25 mg/kg, sc; assay type: ADME, organism-based; parameters: time infinity, dose 25 mg/kg, route subcutaneous; settings: in vivo; in short: as §2
# [14] = target: Matrix metalloproteinase-9 (Homo sapiens, UniProt P14780); assay: Inhibition of human recombinant MMP-9 catalytic domain using MOCAcPLGLA2pr(Dnp)AR-NH2 as substrate by fluorescence spectrophotometric analysis
# Sequence of Matrix metalloproteinase-9 (P14780 whole entry, the tested form may be a part): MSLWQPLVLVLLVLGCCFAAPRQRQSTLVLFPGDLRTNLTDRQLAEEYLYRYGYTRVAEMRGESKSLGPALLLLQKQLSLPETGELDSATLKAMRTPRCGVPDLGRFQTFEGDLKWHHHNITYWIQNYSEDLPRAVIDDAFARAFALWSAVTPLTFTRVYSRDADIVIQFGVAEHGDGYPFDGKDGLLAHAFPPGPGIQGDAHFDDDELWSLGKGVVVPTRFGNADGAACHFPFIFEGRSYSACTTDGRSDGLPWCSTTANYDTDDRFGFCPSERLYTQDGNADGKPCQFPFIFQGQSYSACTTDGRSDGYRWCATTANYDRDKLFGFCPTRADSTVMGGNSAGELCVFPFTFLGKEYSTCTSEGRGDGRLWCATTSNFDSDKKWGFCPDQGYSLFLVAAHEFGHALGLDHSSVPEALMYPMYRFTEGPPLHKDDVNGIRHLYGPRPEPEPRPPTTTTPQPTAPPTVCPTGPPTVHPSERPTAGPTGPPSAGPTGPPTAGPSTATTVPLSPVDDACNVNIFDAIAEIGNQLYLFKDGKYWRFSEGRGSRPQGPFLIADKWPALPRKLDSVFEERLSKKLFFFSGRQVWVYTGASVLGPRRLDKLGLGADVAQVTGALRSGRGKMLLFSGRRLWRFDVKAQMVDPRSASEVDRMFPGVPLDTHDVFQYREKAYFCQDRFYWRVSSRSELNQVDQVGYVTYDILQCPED
# Brain [15] = assay: Metabolic stability in C57Bl/6J mouse brain assessed as formation of 4-(4-(thiiran-2-ylmethylsulfonyl)phenoxy)phenol at 25 mg/kg, sc measured at 10 to 240 mins; assay type: ADME, organism-based; parameters: dose 25 mg/kg, route subcutaneous; settings: in vivo
# In short: (§3)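 Female C57Bl/6J mice (6–8 weeks, 16–19 g) received a single 100 µL sc dose equivalent to 25 mg/kg, in 10% DMSO/25% Tween 80/65% water or 80% propylene glycol/20% DMSO. Terminal heparinised vena cava blood gave plasma, and saline-perfused whole brain was taken; n = 3 per time point. Acetonitrile extracts with internal standard were run by UPLC/ESI-MRM against matrix calibration curves, linear 0.05–5 µM.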
# Brain [16] = assay: Drug uptake in C57Bl/6J mouse brain assessed as 4-(4-(thiiran-2-ylmethylsulfonyl)phenoxy)phenol measured per mg of tissue at 25 mg/kg, sc measured at 20 mins by reversed phase UPLC/ESI-MRM analysis; assay type: ADME, organism-based; parameters: dose 25 mg/kg, route subcutaneous; settings: in vivo; in short: as §3
# Brain [17] = assay: Drug uptake in C57Bl/6J mouse brain assessed as 4-(4-(thiiran-2-ylmethylsulfonyl)phenoxy)phenol measured per mg of tissue at 25 mg/kg, sc measured at 4 hrs by reversed phase UPLC/ESI-MRM analysis; assay type: ADME, organism-based; parameters: dose 25 mg/kg, route subcutaneous; settings: in vivo; in short: as §3
# Plasma [18] = assay: Plasma concentration in C57Bl/6J mouse assessed as 4-(4-(thiiran-2-ylmethylsulfonyl)phenoxy)phenol at 25 mg/kg, sc measured at 4 hrs by reversed phase UPLC/ESI-MRM analysis; assay type: ADME, organism-based; parameters: dose 25 mg/kg, route subcutaneous; settings: in vivo; in short: as §3
# Brain [19] = assay: Elimination half life in C57Bl/6J mouse brain assessed as 4-(4-(thiiran-2-ylmethylsulfonyl)phenoxy)phenol at 25 mg/kg, sc; assay type: ADME, organism-based; parameters: dose 25 mg/kg, route subcutaneous; settings: in vivo; in short: as §2
# [20] = target: MMP-2/MMP-14 (Homo sapiens) (UniProt P50281+P08253); assay: Selectivity ratio of Ki for human recombinant MMP-14 catalytic domain to Ki for human recombinant MMP-2
# [21] = Ratio of AUC in brain to plasma in C57Bl/6J mouse assessed as 4-(4-(thiiran-2-ylmethylsulfonyl)phenoxy)phenol at 25 mg/kg, sc; assay type: ADME, organism-based; parameters: dose 25 mg/kg, route subcutaneous
# Liver [22] = assay: Metabolic stability in rat liver S9 fraction assessed as formation of 4-(4-(ethylcarbamoyloxy)phenoxy)benzenesulfinic acid at 50 uM after 30 mins by reversed-phase LC/MS analysis; assay type: ADME, subcellular; settings: s9, 0.5 h; in short: as §1
# Brain [23] = assay: AUC (0 to infinity) in C57Bl/6J mouse brain assessed as 4-(4-(thiiran-2-ylmethylsulfonyl)phenoxy)phenol at 25 mg/kg, sc; assay type: ADME, organism-based; parameters: time infinity, dose 25 mg/kg, route subcutaneous; settings: in vivo; in short: as §2
# Plasma [24] = assay: Metabolic stability in C57Bl/6J mouse plasma assessed as formation of 4-(4-(thiiran-2-ylmethylsulfonyl)phenoxy)phenol at 25 mg/kg, sc measured at 10 to 240 mins; assay type: ADME, organism-based; parameters: dose 25 mg/kg, route subcutaneous; settings: in vivo; in short: as §3
# Neutrophil collagenase = Neutrophil collagenase (Homo sapiens, UniProt P22894); assay: Inhibition of human recombinant MMP-8 catalytic domain using […] as substrate by fluorescence spectrophotometric analysis
# Sequence of Neutrophil collagenase (P22894 whole entry, the tested form may be a part): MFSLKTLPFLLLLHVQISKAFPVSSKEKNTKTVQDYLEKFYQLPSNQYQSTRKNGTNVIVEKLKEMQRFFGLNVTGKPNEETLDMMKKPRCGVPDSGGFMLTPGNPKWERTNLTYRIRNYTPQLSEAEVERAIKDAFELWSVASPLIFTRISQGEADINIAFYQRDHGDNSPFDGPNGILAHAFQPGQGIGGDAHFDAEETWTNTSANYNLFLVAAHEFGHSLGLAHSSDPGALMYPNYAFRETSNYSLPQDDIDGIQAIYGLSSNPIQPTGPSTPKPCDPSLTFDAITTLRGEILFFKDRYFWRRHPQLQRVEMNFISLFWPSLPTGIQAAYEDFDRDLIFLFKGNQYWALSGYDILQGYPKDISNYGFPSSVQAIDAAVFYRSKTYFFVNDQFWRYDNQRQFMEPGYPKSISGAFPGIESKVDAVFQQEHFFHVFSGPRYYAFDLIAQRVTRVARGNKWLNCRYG
# Liver [25] = assay: Metabolic stability in rat liver S9 fraction assessed as formation of 4-(4-(thiiran-2-ylmethylsulfonyl)phenoxy)phenol at 50 uM after 30 mins by reversed-phase LC/MS analysis; assay type: ADME, subcellular; settings: s9, 0.5 h; in short: as §1
# Homo sapiens = species on record: Homo sapiens; assay: Selectivity ratio of Ki for human recombinant MMP-8 catalytic domain to Ki for human recombinant MMP-2
# Brain [26] = assay: AUC (0 to last) in C57Bl/6J mouse brain assessed as 4-(4-(thiiran-2-ylmethylsulfonyl)phenoxy)phenol at 25 mg/kg, sc; assay type: ADME, organism-based; parameters: dose 25 mg/kg, route subcutaneous; settings: in vivo; in short: as §2
# Plasma [27] = assay: Plasma concentration in C57Bl/6J mouse assessed as 4-(4-(thiiran-2-ylmethylsulfonyl)phenoxy)phenol at 25 mg/kg, sc measured at 10 mins by reversed phase UPLC/ESI-MRM analysis; assay type: ADME, organism-based; parameters: dose 25 mg/kg, route subcutaneous; settings: in vivo; in short: as §3
# Plasma [28] = assay: Primary phase half life in C57Bl/6J mouse plasma assessed as 4-(4-(thiiran-2-ylmethylsulfonyl)phenoxy)phenol at 25 mg/kg, sc; assay type: ADME, organism-based; parameters: dose 25 mg/kg, route subcutaneous; settings: in vivo; in short: as §2
# Plasma [29] = assay: Elimination half life in C57Bl/6J mouse plasma assessed as 4-(4-(thiiran-2-ylmethylsulfonyl)phenoxy)phenol at 25 mg/kg, sc; assay type: ADME, organism-based; parameters: dose 25 mg/kg, route subcutaneous; settings: in vivo; in short: as §2
structure (smiles),measurement,setting,value
COC(=O)Nc1ccc(Oc2ccc(S(=O)(=O)CC3CS3)cc2)cc1 (stereo not drawn),t1/2,Liver [1],0.293 h
same,Ratio Ki,[2],2
same,Ki,[3],2.6 µM
same,Stability,Liver [4],Unstable
same,Stability,Liver [5],Unstable
same,inhibition,[6],38%
same,Stability,Liver [7],Unstable
same,inhibition,[8],inactive
same,Ki,[9],0.05 µM
same,inhibition,[10],inactive
CCNC(=O)Oc1ccc(Oc2ccc(S(=O)(=O)CC3CS3)cc2)cc1 (stereo not drawn),t1/2,Liver [1],0.38 h
same,AUClast,Plasma [11],54 µM·min
same,Stability,Liver [12],Unstable
same,AUC,Plasma [13],69.9 µM·min
same,Ratio Ki,[2],20
same,Ki,[3],17 µM
same,Ki,[14],12 µM
same,Stability,Brain [15],Unstable
same,Drug uptake,Brain [16],1.35 pmol
same,Drug uptake,Brain [17],0.255 pmol
same,concentration,Plasma [18],114 nM
same,beta t1/2,Brain [19],8.88 h
same,Ratio Ki,[20],20
same,Ratio AUC,[21],1.64
same,Stability,Liver [22],Unstable
same,AUC,Brain [23],129 pmol·min/mg
same,Stability,Plasma [24],Unstable
same,inhibition,[6],37%
same,inhibition,[8],inactive
same,Ki,Neutrophil collagenase,15 µM
same,Stability,Liver [25],Unstable
same,Ki,[9],0.55 µM
same,Ratio Ki,Homo sapiens,20
same,AUClast,Brain [26],88.8 pmol·min/mg
same,concentration,Plasma [27],1240 nM
same,alphat1/2,Plasma [28],41.3 min
same,inhibition,[10],inactive
same,beta t1/2,Plasma [29],7.7 h
